≈ marks a conversion by molar mass, not a printed value. Calls of active or inactive are those of the source. No cut-off for these calls is given here.
Columns and labels:
[1] = tested on: Mycobacterium tuberculosis; assay: Antitubercular activity against Mycobacterium tuberculosis H37Rv at 50 ug/mL by agar dilution assay; assay type: functional, organism-based
[2] = tested on: Mycobacterium tuberculosis; assay: Antitubercular activity against Mycobacterium tuberculosis H37Rv by agar dilution assay; assay type: functional
In short: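 Compounds 2-fold serially diluted into 7H10 agar tubes. H37Rv inoculum taken from fresh Lowenstein-Jensen slants, adjusted to 1 mg/mL wet weight in 0.05% Tween 80 saline, then diluted 10^-2 (about 10⁷ cfu/mL) and spotted onto the agar. Incubated at 37 °C; final read at 30 days. MIC is the lowest concentration giving complete growth inhibition per spot. Ofloxacin was the standard.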

Vero [3] = assay: Cytotoxicity against Vero cells at 100 ug/mL after 72 hrs by MTT assay; assay type: cell-based; details: chlorocebus sabaeus
In short: (§1)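 VERO cells (from ATCC, maintained in-house) were seeded and grown at 37 °C in 5% CO₂/95% air. They were then exposed to the compound at 25, 50 and 100 µg/mL for 72 h.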

J774.A1 [4] = assay: Cytotoxicity against mouse […] cells at 12.5 ug/mL; assay type: cell-based
J774.A1 [5] = assay: Cytotoxicity against mouse […] cells at 25 ug/mL; assay type: cell-based
J774.A1 [6] = assay: Cytotoxicity against mouse […] cells at 50 ug/mL; assay type: cell-based
Vero [7] = assay: Cytotoxicity against Vero cells at 25 ug/mL after 72 hrs by MTT assay; assay type: cell-based; details: chlorocebus sabaeus; in short: as §1

Compound | MIC [2] [µg/mL] | further results
CC(C)O[C@@H]1C=C([C@H](O)c2ccc(F)cc2)C(=O)[C@@H](COC(=O)C(C)(C)C)O1 | – | Activity [1]: inactive
CC(C)O[C@@H]1C=C([C@H](O)c2ccc(C#N)cc2)[C@H](O)[C@@H](COC(=O)C(C)(C)C)O1 | – | Activity [1]: inactive
CCCCCCCCC[C@@H](O)C1=C[C@@H](OC(C)C)O[C@H](COC(=O)c2ccc([N+](=O)[O-])cc2)C1=O | 25 (≈ 50.9 µM) | –
CC(C)O[C@@H]1C=C([C@H](O)c2ccc(C(F)(F)F)cc2)C(=O)[C@@H](COC(=O)C(C)(C)C)O1 | 50 (≈ 112 µM) | –
CC(C)O[C@@H]1C=C([C@H](O)c2ccc(C#N)cc2)C(=O)[C@@H](COC(=O)C(C)(C)C)O1 | 3.12 (≈ 7.77 µM) | Activity (Vero [3]): Non-toxic; Activity (J774.A1 [4]): Non-toxic; Activity (J774.A1 [5]): Non-toxic; Activity (J774.A1 [6]): Non-toxic
CC(C)O[C@@H]1C=C([C@H](O)c2ccc(F)cc2)[C@H](O)[C@@H](COC(=O)C(C)(C)C)O1 | 25 (≈ 63.1 µM) | –
CC(C)O[C@@H]1C=C([C@H](O)c2ccccc2[N+](=O)[O-])[C@H](O)[C@@H](COC(=O)C(C)(C)C)O1 | 25 (≈ 59 µM) | –
CC(C)O[C@@H]1C=C([C@H](O)c2ccccc2[N+](=O)[O-])C(=O)[C@@H](COC(=O)C(C)(C)C)O1 | 50 (≈ 119 µM) | –
CC(C)O[C@@H]1C=C([C@H](O)c2ccc(C(F)(F)F)cc2)[C@H](O)[C@@H](COC(=O)C(C)(C)C)O1 | 25 (≈ 56 µM) | –
CC(C)O[C@@H]1C=C([C@H](O)c2cccc([N+](=O)[O-])c2)C(=O)[C@@H](COC(=O)C(C)(C)C)O1 | 50 (≈ 119 µM) | –
CC(C)O[C@@H]1C=C([C@H](O)c2ccc([N+](=O)[O-])cc2)[C@H](O)[C@@H](COC(=O)c2ccc([N+](=O)[O-])cc2)O1 | 25 (≈ 51.2 µM) | –
CC(C)O[C@@H]1C=C([C@H](O)c2ccc([N+](=O)[O-])cc2)C(=O)[C@@H](COC(=O)C(C)(C)C)O1 | 50 (≈ 119 µM) | –
CC(C)O[C@@H]1C=C([C@H](O)c2ccc([N+](=O)[O-])cc2)C(=O)[C@@H](COC(=O)c2ccc([N+](=O)[O-])cc2)O1 | 25 (≈ 51.4 µM) | –
CCC[C@@H](O)C1=C[C@@H](OC(C)C)O[C@H](COC(=O)c2ccc([N+](=O)[O-])cc2)C1=O | 25 (≈ 61.4 µM) | –
CC(=O)OC[C@H]1O[C@H](OC(C)C)C=C([C@H](O)c2ccc([N+](=O)[O-])cc2)[C@@H]1O | 25 (≈ 65.6 µM) | –
CC(=O)OC[C@H]1O[C@H](OC(C)C)C=C([C@H](O)c2ccc([N+](=O)[O-])cc2)C1=O | 1.56 (≈ 4.11 µM) | Activity (J774.A1 [4]): Non-toxic; Activity (Vero [7]): Toxic; Activity (J774.A1 [5]): Non-toxic; Activity (J774.A1 [6]): Non-toxic
CC(C)O[C@@H]1C=C([C@H](O)c2cccc([N+](=O)[O-])c2)[C@H](O)[C@@H](COC(=O)C(C)(C)C)O1 | 25 (≈ 59 µM) | –
CCC[C@@H](O)C1=C[C@@H](OC(C)C)O[C@H](COC(=O)C(C)(C)C)C1=O | 25 (≈ 73 µM) | –
CC(C)O[C@@H]1C=C([C@H](O)c2ccc(C(F)(F)F)cc2)C(=O)[C@@H](COC(=O)c2ccc([N+](=O)[O-])cc2)O1 | 25 (≈ 49.1 µM) | –
CCCCCCCCC[C@@H](O)C1=C[C@@H](OC(C)C)O[C@H](COC(=O)C(C)(C)C)[C@H]1O | 1.56 (≈ 3.64 µM) | Activity (J774.A1 [4]): Non-toxic; Activity (Vero [7]): Toxic; Activity (J774.A1 [5]): Non-toxic; Activity (J774.A1 [6]): Non-toxic
CCCCCCCCC[C@@H](O)C1=C[C@@H](OC(C)C)O[C@H](COC(=O)c2ccc([N+](=O)[O-])cc2)[C@H]1O | 25 (≈ 50.6 µM) | –
CC(C)O[C@@H]1C=C([C@H](O)c2ccc(F)cc2)C(=O)[C@@H](COC(=O)c2ccc([N+](=O)[O-])cc2)O1 | 25 (≈ 54.4 µM) | –
CC(C)O[C@@H]1C=C([C@H](O)c2ccc(C(F)(F)F)cc2)[C@H](O)[C@@H](COC(=O)c2ccc([N+](=O)[O-])cc2)O1 | 25 (≈ 48.9 µM) | –
CC(C)O[C@@H]1C=C([C@H](O)c2ccc(C#N)cc2)C(=O)[C@@H](COC(=O)c2ccc([N+](=O)[O-])cc2)O1 | 25 (≈ 53.6 µM) | –
CCCCCCCCC[C@@H](O)C1=C[C@@H](OC(C)C)O[C@H](COC(=O)C(C)(C)C)C1=O | 6.25 (≈ 14.7 µM) | Activity (J774.A1 [4]): Non-toxic; Activity (Vero [7]): Toxic; Activity (J774.A1 [5]): Non-toxic; Activity (J774.A1 [6]): Non-toxic
CC(C)O[C@@H]1C=C([C@H](O)c2ccc([N+](=O)[O-])cc2)[C@H](O)[C@@H](COC(=O)C(C)(C)C)O1 | – | Activity [1]: inactive

Source: ChEMBL document CHEMBL1145391, “C-3 alkyl/arylalkyl-2,3-dideoxy hex-2-enopyranosides as antitubercular agents: synthesis, biological evaluation, and QSAR study” (J Med Chem, 2007)
